ChEMBL document CHEMBL1142588, “Communesins G and H, new alkaloids from the psychrotolerant fungus Penicillium rivulum” (J Nat Prod, 2005)
Activity calls are given as the source filed them. The rule behind the calls is not given here.

What was measured:
Escherichia coli = assay: Antibacterial activity against Escherichia coli assessed as inhibition zone at 1 mg/mL by paper disk assay; assay type: functional, organism-based
Method in brief: (§1)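 Paper disk diffusion; 30 μL of a 1 mg/mL compound solution applied per disk; read-out as zone of inhibition. Panel run in parallel: bacteria E. coli, B. subtilis, P. aeruginosa; fungi C. albicans, T. mentagrophytes, A. resinae.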

Human alphaherpesvirus 1 = assay: Antiviral activity against herpes simplex virus type 1 ATCC VR 733 infected in african green monkey BS-C-1 cells; assay type: functional, organism-based
Method in brief: (§2)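 BSC-1 African green monkey kidney cells infected with Herpes simplex type 1 virus (ATCC VR 733); scored for inhibition of virus and for alteration of the host cells.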

P388 = assay: Cytotoxicity against mouse P388 cells; assay type: functional; conditions: read-out: ID50 (the source's name)
Candida albicans = assay: Antifungal activity against Candida albicans assessed as inhibition zone at 1 mg/mL by paper disk assay; assay type: functional, organism-based; method in brief: as §1
Poliovirus 1 = assay: Antiviral activity against Poliovirus type 1 infected in african green monkey BS-C-1 cells; assay type: functional, organism-based
Method in brief: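 Poliovirus type 1 (Pfizer vaccine strain) infecting African green monkey kidney BSC-1 cells; scored for inhibition of the virus and for alteration of the host cells.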

[1] = Cytotoxicity against african green monkey BS-C-1 cells; assay type: cell-based; conditions: chlorocebus aethiops, bsc-1; method in brief: as §2
Amorphotheca resinae = assay: Antifungal activity against Amorphotheca resinae assessed as inhibition zone at 1 mg/mL by paper disk assay; assay type: functional, organism-based; method in brief: as §1
Bacillus subtilis = assay: Antibacterial activity against Bacillus subtilis assessed as inhibition zone at 1 mg/mL by paper disk assay; assay type: functional, organism-based; method in brief: as §1
[2] = tested on: Trichophyton mentagrophytes; assay: Antifungal activity against Trichophyton mentagrophytes assessed as inhibition zone at 1 mg/mL by paper disk assay; assay type: functional, organism-based; method in brief: as §1
Pseudomonas aeruginosa = assay: Antibacterial activity against Pseudomonas aeruginosa assessed as inhibition zone at 1 mg/mL by paper disk assay; assay type: functional, organism-based; method in brief: as §1

| SMILES | Activity (Escherichia coli) | Activity (Human alphaherpesvirus 1) | IC50 (P388) [µg/mL] | Activity (Candida albicans) | Activity (Poliovirus 1) | Activity [1] | Activity (Amorphotheca resinae) | Activity (Bacillus subtilis) | Activity [2] | Activity (Pseudomonas aeruginosa) |
| --- | --- | --- | --- | --- | --- | --- | --- | --- | --- | --- |
| CCC(=O)N1CC[C@]23c4ccccc4N[C@H]4N(C)c5cccc6c5[C@]42CCN([C@H]6[C@@H]2OC2(C)C)[C@H]13 [COMMUNESIN G] | inactive | inactive | > 12.5 | inactive | inactive | Non-toxic | inactive | inactive | inactive | inactive |
| CCCC(=O)N1CC[C@]23c4ccccc4N[C@H]4N(C)c5cccc6c5[C@]42CCN([C@H]6[C@@H]2OC2(C)C)[C@H]13 [COMMUNESIN H] | inactive | inactive | > 12.5 | inactive | inactive | Non-toxic | inactive | inactive | inactive | inactive |
